Assay outcomes deposited in PubChem by several laboratories.
SMARCA2 activ – activators of SMARCA2 function; MG213 cells, MMTV-luciferase reporter, dexamethasone, overnight; activation, % at 9.1 µM; 370,000 compounds, 1% hits; AID 652017; in the data active = activation above about 7.8%
SR-BI HDL uptake – inhibitors of mouse SR-BI mediated HDL lipid uptake; Q61009; inhibition, % at 12.5 µM; ldlA[mSR-BI] CHO cells, DiI-HDL uptake fluorescence, 3 h; 320,000 compounds, 0.96% hits;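 active = mean replicate inhibition of at least 70% and a set share of replicates each scoring 70 or more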
Target sequence (Q61009 whole entry, looked up): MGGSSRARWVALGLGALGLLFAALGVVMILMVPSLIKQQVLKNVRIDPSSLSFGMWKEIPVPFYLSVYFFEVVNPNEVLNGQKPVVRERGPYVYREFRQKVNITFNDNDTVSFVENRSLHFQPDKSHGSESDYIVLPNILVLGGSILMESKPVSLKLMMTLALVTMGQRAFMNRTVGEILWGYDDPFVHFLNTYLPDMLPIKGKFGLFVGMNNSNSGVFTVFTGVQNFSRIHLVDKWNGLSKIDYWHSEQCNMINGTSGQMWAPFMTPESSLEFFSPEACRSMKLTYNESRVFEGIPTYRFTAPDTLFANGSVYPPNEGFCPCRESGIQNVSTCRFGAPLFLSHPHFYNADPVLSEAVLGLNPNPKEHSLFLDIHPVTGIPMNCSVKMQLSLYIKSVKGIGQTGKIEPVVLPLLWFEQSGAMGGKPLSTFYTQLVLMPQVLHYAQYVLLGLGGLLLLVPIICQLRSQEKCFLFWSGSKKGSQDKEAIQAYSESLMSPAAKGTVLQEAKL
Vif inh – HIV Vif inhibition; 340,000 compounds, 0.35% hits; inhibition, % at 7.49 µM; AID 602346; HEK293T cells, Vif self-association by quenched fluorescence, imaging, 24 h; in the data active = inhibition above about 50%, passing the limit was not always enough
TAG inh – inhibitors of triacylglycerol accumulation. H9c2 cells, Nile Red lipid (TAG) fluorescence; cells loaded with 200 µM oleic acid. 230,000 compounds, 0.66% hits. inhibition, % at 12.5 µM. AID 651582;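 active = pattern-corrected inhibition of lipid staining of at least 50% with the nuclear-stain viability signal not falling by more than 50%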
SR-BI uptake up – activators of SR-BI mediated HDL lipid uptake; CHO ldlA[mSR-BI] cells, DiI-HDL uptake fluorescence, 3 h; 100 = double the neutral-control signal; activation, % at 12.5 µM; 320,000 compounds, 0.096% hits;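 active = mean replicate activation of at least 60% and every replicate at or above 60%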
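Material: SR-BI-overexpressing, LDLR-lacking CHO cells; schedule: compound exposure 3 h, 37 °C; reagent: DiI-labelled HDL at 10 µg/mL final; technique: bottom-read fluorescence, 550/595 nm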
SMARCA2 conf – SMARCA2 activation, confirmation screen; AID 652260; activation, % at 9.1 µM; 3,500 compounds, 30% hits; MG213 cells, MMTV-luciferase with dexamethasone, luminescence, overnight; MG213 cells expressing E1A, Rb sequestered; DMSO wells 0%, reference activator 100%; shares compounds with SMARCA2 activ;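 active = activation above its plate's cutoff, the mean activation of tested wells plus 3 SD, cut at about 7.9% in these data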
VP16 Luc act – GAL4-VP16 reporter activation counter-screen. shares compounds with SMARCA2 activ. HEK293 GAL4-VP16 pG5luc reporter, luciferase luminescence; scaled: DMSO wells 0%, SAHA wells 100%. activation, % at 9.1 µM. 3,500 compounds, 41% hits;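 active = activation above the solvent-only control well mean plus 3 SD, averaged across control plates, cut at about 5.2% in these data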
Large screens that a line does not name were inactive (follow-up assays come after a bar, where shown). Sampled rows, rich in hits. Any-hit rate of the full collection: about 2.5%.

CCOC(=O)[C@]12CCCCC/C=C\1N(CCc1ccc(Cl)cc1)C(=O)[C@H]2CC(=O)NCc1ccc(OC)c(OC)c1	none (no result: SR-BI HDL uptake, Vif inh, TAG inh, SR-BI uptake up)
C=CCNc1ccc(C(=O)O)cc1	SMARCA2 activ 9.7 (no result: TAG inh) | SMARCA2 conf inactive | VP16 Luc act inactive
O=C(Cc1cccs1)NNC(=O)c1ccc(F)cc1	none (no result: TAG inh)
CCOc1ccc(OCc2cccc(C(=O)N/N=C/c3cccnc3)c2)cc1	SMARCA2 activ 8.5 (no result: TAG inh) | SMARCA2 conf 13 | VP16 Luc act 21
COc1ccc(C=C2CS(=O)(=O)CC(=Cc3ccc(OC)cc3)C2=O)cc1	SMARCA2 activ 14, Vif inh 112 (no result: SR-BI HDL uptake, SR-BI uptake up) | SMARCA2 conf inactive | VP16 Luc act inactive
CCn1c(=O)cc(SCC(=O)NCc2ccc(C)cc2)c2ccccc21	SR-BI uptake up inconclusive
CCOC(=O)N1CCN(C(=O)Nc2ccccc2Cl)CC1	SMARCA2 activ 9.0 (no result: SR-BI HDL uptake, TAG inh, SR-BI uptake up) | SMARCA2 conf inactive | VP16 Luc act inactive
Cc1ccnc(NC(=O)CNC(=O)c2ccc(C)s2)c1	SMARCA2 activ 9.8 | SMARCA2 conf inactive | VP16 Luc act 6.7
CCOC(=O)c1c(N)sc(C(=O)OC)c1C	none (no result: TAG inh)
COc1cc(NC(=O)c2cccc([N+](=O)[O-])c2)ccc1NC(=O)c1cc2ccccc2o1	none (no result: TAG inh)
CN(C)c1ccc(C(=O)/C=C/c2ccccc2)cc1	SMARCA2 activ 10 (no result: TAG inh) | SMARCA2 conf 8.6 | VP16 Luc act 14
COc1ccc(OCc2cccc(C(=O)NN)c2)cc1	SMARCA2 activ 13 (no result: TAG inh) | SMARCA2 conf 9.4 | VP16 Luc act 16
O=C(O)c1ccccc1C(=O)Nc1ccc(-c2csc(-c3ccccc3)n2)cc1	SMARCA2 activ 9.5 | SMARCA2 conf inactive | VP16 Luc act 9.5
COc1ccccc1NS(=O)(=O)c1cc(NC(=O)c2ccc(NC(C)=O)cc2)ccc1N1CCOCC1	SMARCA2 activ 18 | SMARCA2 conf 16 | VP16 Luc act inactive
O=C(CCc1nc(-c2ccccc2F)no1)NCCc1ccccc1F	none (no result: SR-BI HDL uptake, Vif inh, TAG inh, SR-BI uptake up)
CCc1cccc2c(C(=O)CN3C(=O)NC4(CCCCCC4)C3=O)c[nH]c12	SMARCA2 activ 11 | SMARCA2 conf 13 | VP16 Luc act inactive
COc1ccc(N2CC(C(=O)Nc3cc(C)on3)CC2=O)cc1 (stereo not given)	SMARCA2 activ 8.0 (no result: Vif inh, TAG inh) | SMARCA2 conf inactive | VP16 Luc act inactive
CC(C)C(=O)Nc1cccc(NC(=O)c2cc3ccccc3o2)c1	SMARCA2 activ 9.4 | SMARCA2 conf inactive | VP16 Luc act 10
CC(=O)N1CCN(c2ccc(N3CCN(Cc4ccccc4)[C@H](C)C3)c(C)c2)[C@@H](C)C1	none (no result: SR-BI HDL uptake, Vif inh, TAG inh, SR-BI uptake up)
O=C(/C=C/NNC(=O)c1cccc(Br)c1)c1cccc(Br)c1	none (no result: TAG inh)
Cc1ccc(NC(=O)CSc2nccn2Cc2ccco2)c(C)c1	SMARCA2 activ 11 | SMARCA2 conf 9.9 | VP16 Luc act 6.5
CCCCCCc1c(C)[nH]c2nc3ccccc3n2c1=O	none (no result: TAG inh)
O=[N+]([O-])c1ccccc1NCCNS(=O)(=O)c1ccc(Cl)cc1	none (no result: TAG inh)
COC(=O)[C@]12C[C@H](CC(=O)NCc3ccc(OC)c(OC)c3)C(=O)N(CCc3ccc(OC)c(OC)c3)C1=C[C@H](COCc1ccccc1)O[C@@H]2C	none (no result: SR-BI HDL uptake, Vif inh, TAG inh, SR-BI uptake up)
CCOC(=O)[C@]12CCCC=C1N(CCCOC)C(=O)[C@@H]2CC(=O)NCC1CCCCC1	none (no result: SR-BI HDL uptake, Vif inh, TAG inh, SR-BI uptake up)
CC(=O)Nc1cccc(NC(=O)C2CC(=O)N(c3ccc(C)cc3)C2)c1 (stereo not given)	SMARCA2 activ 9.5 (no result: TAG inh) | SMARCA2 conf inactive | VP16 Luc act inactive
CC(=O)c1cc(-c2cccc(CO)c2)c(=O)n2c1CCC2	none (no result: SR-BI HDL uptake, Vif inh, TAG inh, SR-BI uptake up)
COc1ccc(CSc2nnc(SCc3ccccc3)s2)cc1	SMARCA2 activ 8.7 (no result: SR-BI HDL uptake, Vif inh, TAG inh, SR-BI uptake up) | SMARCA2 conf inactive | VP16 Luc act inactive
COC(=O)C1=C(C)N(Cc2ccccc2C(F)(F)F)C(=NCc2cc(OC)c(OC)c(OC)c2)NC1c1cccc(Cl)c1 (stereo not given)	none (no result: SR-BI HDL uptake, Vif inh, TAG inh, SR-BI uptake up)
CC1(C)Cc2c(c(N3CCOCC3)nc3sc(C(=O)Nc4ccc(Cl)cc4)c(N)c23)CO1	none (no result: SR-BI HDL uptake, TAG inh, SR-BI uptake up)
CC(=O)Oc1ccc2c(=O)c(-c3ccccc3)coc2c1	SMARCA2 activ 10 | SMARCA2 conf inactive | VP16 Luc act 5.6
Cc1cc(C)n(CCC(=O)Nc2ccc(-c3ccno3)cc2)n1	none (no result: TAG inh)
O=C(O)CCSc1nnc(-c2cccnc2)n1-c1ccccc1	none (no result: SMARCA2 activ, TAG inh)
